Laboratory results taken from ChEMBL document CHEMBL2384906, “Biological activity, design, synthesis and structure activity relationship of some novel derivatives of curcumin containing sulfonamides” (Eur J Med Chem, 2013).
≈ marks a conversion by molar mass, not a printed value. Calls of active or inactive are those of the source. The calls are words filed in the database; no cut-off is given here.

Columns and labels:
Aspergillus flavus [1] = assay: Antifungal activity against Aspergillus flavus MTCC 1021 assessed as zone of inhibition at 20 uM after 48 hrs by disc diffusion method; format: functional
Method in brief: (§1)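 Spores from 4-day potato dextrose agar cultures, suspended in sterile water at 1.5 × 10⁵ CFU/mL. 0.2 mL was spread on potato dextrose agar. 5 mm filter-paper discs soaked with test compound were laid on the lawn. Incubation was 48 h at 28 °C, then the inhibition zone was measured in mm. Fluconazole was the positive control and acetone the negative control.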

Escherichia coli [2] = assay: Antimicrobial activity against Escherichia coli ATCC 35218 assessed as diameter of inhibition zone at 80 uM after 24 hrs by Kirby -Baur disc diffusion method; format: functional; conditions: ATCC 35218, 24 h, read-out: DIZ
Method in brief: (§2)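 Kirby-Bauer disc diffusion was used. Acetone stocks (160 µM) were serially doubled down to 80, 40 and 20 µM. 4 µL of each went onto 5 mm sterile paper discs, which were dried 30 min at 50 °C. Inoculum was 1.5 × 10⁸ CFU/mL diluted to 3 × 10² CFU/mL, and 50 µL was spread on Mueller-Hinton agar. After 24 h at 37 °C the inhibition-zone diameter was measured. Ciprofloxacin served as positive control.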

Trichoderma viride [3] = assay: Antifungal activity against Trichoderma viride MTCC 1107 assessed as zone of inhibition at 40 uM after 48 hrs by disc diffusion method; format: functional; conditions: MTCC 1107, 48 h, read-out: IZ; method in brief: as §1
Salmonella typhi [4] = assay: Antimicrobial activity against Salmonella typhi ATCC 23564 assessed as diameter of inhibition zone at 80 uM after 24 hrs by Kirby -Baur disc diffusion method; format: functional, Salmonella enterica subsp. enterica serovar Typhi; conditions: Salmonella enterica, ATCC 23564, 24 h; read-out: DIZ
Salmonella typhi [5] = assay: Antimicrobial activity against Salmonella typhi ATCC 23564 after 24 hrs by broth micro serial dilution method; format: functional, Salmonella enterica subsp. enterica serovar Typhi; conditions: Salmonella enterica, ATCC 23564, 24 h
Aspergillus flavus [6] = assay: Antifungal activity against Aspergillus flavus MTCC 1021 after 48 hrs; format: functional; conditions: MTCC 1021, 48 h
Aspergillus niger [7] = assay: Antifungal activity against Aspergillus niger MTCC 1108 assessed as zone of inhibition at 40 uM after 48 hrs by disc diffusion method; format: functional; conditions: MTCC 1108, 48 h, read-out: IZ; method in brief: as §1
Aspergillus niger [8] = assay: Antifungal activity against Aspergillus niger MTCC 1108 assessed as zone of inhibition at 80 uM after 48 hrs by disc diffusion method; format: functional; conditions: MTCC 1108, 48 h, read-out: IZ; method in brief: as §1
Pseudomonas aeruginosa [9] = assay: Antimicrobial activity against Pseudomonas aeruginosa ATCC 15499 after 24 hrs by broth micro serial dilution method; format: functional; conditions: ATCC 15499, 24 h
Method in brief: (§3)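 This was broth microdilution in autoclaved Mueller-Hinton broth. 150 µL of compound per well was serially diluted […], and 50 µL of test organism was added. Plates were incubated 24 h at 37 °C and optical density was read.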

Salmonella typhi [10] = assay: Antimicrobial activity against Salmonella typhi ATCC 23564 assessed as diameter of inhibition zone at 40 uM after 24 hrs by Kirby -Baur disc diffusion method; format: functional, Salmonella enterica subsp. enterica serovar Typhi; conditions: Salmonella enterica, ATCC 23564, 24 h; read-out: DIZ
Aspergillus niger [11] = assay: Antifungal activity against Aspergillus niger MTCC 1108 after 48 hrs; format: functional; conditions: MTCC 1108, 48 h
Escherichia coli [12] = assay: Antimicrobial activity against Escherichia coli ATCC 35218 assessed as diameter of inhibition zone at 40 uM after 24 hrs by Kirby -Baur disc diffusion method; format: functional; conditions: ATCC 35218, 24 h, read-out: DIZ; method in brief: as §2
Mus musculus = assay: Antiinflammatory activity in mouse assessed as inhibition of carrageenan-induced increase in paw volume at 200 mg/kg administered 1 hr prior to carrageenan challenge measured after 3 hrs relative to control; format: functional
Method in brief: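 Mice were fasted 2 h and placed in groups of five. Controls received saline i.p. Phenylbutazone was given at 100 mg/kg i.p., curcumin at 200 mg/kg i.p., and derivatives at 200 mg/kg. After 1 h, 0.1 mL of 1% carrageenan in saline was injected subplantar into the right hind paw. Paw volume was followed by plethysmometer for 3 h, and % inhibition was calculated as (Vc − Vt)/Vc × 100.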

Staphylococcus aureus [13] = assay: Antimicrobial activity against Staphylococcus aureus ATCC 11632 assessed as diameter of inhibition zone at 40 uM after 24 hrs by Kirby -Baur disc diffusion method; format: functional; conditions: ATCC 11632, 24 h, read-out: DIZ; method in brief: as §2
Escherichia coli [14] = assay: Antimicrobial activity against Escherichia coli ATCC 35218 after 24 hrs by broth micro serial dilution method; format: functional; conditions: ATCC 35218, 24 h; method in brief: as §3
Staphylococcus aureus [15] = assay: Antimicrobial activity against Staphylococcus aureus ATCC 11632 after 24 hrs by broth micro serial dilution method; format: functional; conditions: ATCC 11632, 24 h; method in brief: as §3
Staphylococcus aureus [16] = assay: Antimicrobial activity against Staphylococcus aureus ATCC 11632 assessed as diameter of inhibition zone at 80 uM after 24 hrs by Kirby -Baur disc diffusion method; format: functional; conditions: ATCC 11632, 24 h, read-out: DIZ; method in brief: as §2
Escherichia coli [17] = assay: Antimicrobial activity against Escherichia coli ATCC 35218 assessed as diameter of inhibition zone at 20 uM after 24 hrs by Kirby -Baur disc diffusion method; format: functional; conditions: ATCC 35218, 24 h, read-out: DIZ; method in brief: as §2
Salmonella typhi [18] = assay: Antimicrobial activity against Salmonella typhi ATCC 23564 assessed as diameter of inhibition zone at 20 uM after 24 hrs by Kirby -Baur disc diffusion method; format: functional, Salmonella enterica subsp. enterica serovar Typhi; conditions: Salmonella enterica, ATCC 23564, 24 h; read-out: DIZ
Pseudomonas aeruginosa [19] = assay: Antimicrobial activity against Pseudomonas aeruginosa ATCC 15499 assessed as diameter of inhibition zone at 80 uM after 24 hrs by Kirby -Baur disc diffusion method; format: functional; conditions: ATCC 15499, 24 h, read-out: DIZ; method in brief: as §2
HepG2 = assay: Cytotoxicity against human HepG2 cells after 24 hrs by MTT assay; format: functional, cell-based
Method in brief: (§4)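 The MTT assay seeded 5 × 10⁴ cells per well and grew them 24 h in RPMI 1640 with compound at 2.5–200 µM. Medium without cells was the blank and adriamycin the positive control. MTT was added for 4 h at 37 °C, formazan was solubilised, and absorbance was read at 570 nm. IC50 is the concentration that cuts viability 50% against untreated cells.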

Curvularia lunata [20] = assay: Antifungal activity against Curvularia lunata MTCC 581 assessed as zone of inhibition at 80 uM after 48 hrs by disc diffusion method; format: functional; conditions: MTCC 581, 48 h, read-out: IZ; method in brief: as §1
Bacillus cereus [21] = assay: Antimicrobial activity against Bacillus cereus MTCC 7350 assessed as diameter of inhibition zone at 40 uM after 24 hrs by Kirby -Baur disc diffusion method; format: functional; conditions: MTCC 7350, 24 h, read-out: DIZ; method in brief: as §2
Aspergillus niger [22] = assay: Antifungal activity against Aspergillus niger MTCC 1108 assessed as zone of inhibition at 20 uM after 48 hrs by disc diffusion method; format: functional; conditions: MTCC 1108, 48 h, read-out: IZ; method in brief: as §1
Bacillus cereus [23] = assay: Antimicrobial activity against Bacillus cereus MTCC 7350 after 24 hrs by broth micro serial dilution method; format: functional; conditions: MTCC 7350, 24 h; method in brief: as §3
Curvularia lunata [24] = assay: Antifungal activity against Curvularia lunata MTCC 581 assessed as zone of inhibition at 40 uM after 48 hrs by disc diffusion method; format: functional; conditions: MTCC 581, 48 h, read-out: IZ; method in brief: as §1
Trichoderma viride [25] = assay: Antifungal activity against Trichoderma viride MTCC 1107 after 48 hrs; format: functional; conditions: MTCC 1107, 48 h
HeLa = assay: Cytotoxicity against human HeLa cells after 24 hrs by MTT assay; format: functional, cell-based; method in brief: as §4
Trichoderma viride [26] = assay: Antifungal activity against Trichoderma viride MTCC 1107 assessed as zone of inhibition at 80 uM after 48 hrs by disc diffusion method; format: functional; conditions: MTCC 1107, 48 h, read-out: IZ; method in brief: as §1
Curvularia lunata [27] = assay: Antifungal activity against Curvularia lunata MTCC 581 after 48 hrs; format: functional; conditions: MTCC 581, 48 h
HCT-116 = assay: Cytotoxicity against human HCT116 cells after 24 hrs by MTT assay; format: functional, cell-based; method in brief: as §4
Aspergillus flavus [28] = assay: Antifungal activity against Aspergillus flavus MTCC 1021 assessed as zone of inhibition at 80 uM after 48 hrs by disc diffusion method; format: functional; conditions: MTCC 1021, 48 h, read-out: IZ; method in brief: as §1
Staphylococcus aureus [29] = assay: Antimicrobial activity against Staphylococcus aureus ATCC 11632 assessed as diameter of inhibition zone at 20 uM after 24 hrs by Kirby -Baur disc diffusion method; format: functional; conditions: ATCC 11632, 24 h, read-out: DIZ; method in brief: as §2
Pseudomonas aeruginosa [30] = assay: Antimicrobial activity against Pseudomonas aeruginosa ATCC 15499 assessed as diameter of inhibition zone at 20 uM after 24 hrs by Kirby -Baur disc diffusion method; format: functional; method in brief: as §2
Bacillus cereus [31] = assay: Antimicrobial activity against Bacillus cereus MTCC 7350 assessed as diameter of inhibition zone at 20 uM after 24 hrs by Kirby -Baur disc diffusion method; format: functional; conditions: MTCC 7350, 24 h, read-out: DIZ; method in brief: as §2
Aspergillus flavus [32] = assay: Antifungal activity against Aspergillus flavus MTCC 1021 assessed as zone of inhibition at 40 uM after 48 hrs by disc diffusion method; format: functional; conditions: MTCC 1021, 48 h, read-out: IZ; method in brief: as §1
Pseudomonas aeruginosa [33] = assay: Antimicrobial activity against Pseudomonas aeruginosa ATCC 15499 assessed as diameter of inhibition zone at 40 uM after 24 hrs by Kirby -Baur disc diffusion method; format: functional; conditions: ATCC 15499, 24 h, read-out: DIZ; method in brief: as §2
Trichoderma viride [34] = assay: Antifungal activity against Trichoderma viride MTCC 1107 assessed as zone of inhibition at 20 uM after 48 hrs by disc diffusion method; format: functional; conditions: MTCC 1107, 48 h, read-out: IZ; method in brief: as §1
Bacillus cereus [35] = assay: Antimicrobial activity against Bacillus cereus MTCC 7350 assessed as diameter of inhibition zone at 80 uM after 24 hrs by Kirby -Baur disc diffusion method; format: functional; conditions: MTCC 7350, 24 h, read-out: DIZ; method in brief: as §2
QG-56 = assay: Cytotoxicity against human QG56 cells after 24 hrs by MTT assay; format: functional, cell-based; method in brief: as §4
Curvularia lunata [36] = assay: Antifungal activity against Curvularia lunata MTCC 581 assessed as zone of inhibition at 20 uM after 48 hrs by disc diffusion method; format: functional; conditions: MTCC 581, 48 h, read-out: IZ; method in brief: as §1

COc1cc(/C=C/C(O)=C/C(/C=C/c2ccc(O)c(OC)c2)=N/c2ccc(S(=O)(=O)Nc3ccccn3)cc2)ccc1O
inhibition zone (IZ) (Aspergillus flavus [1]): inactive | zone of inhibition at 80 µM (Escherichia coli [2]): 20 mm | zone of inhibition at 40 µM (Trichoderma viride [3]): 13 mm | zone of inhibition at 80 µM (Salmonella typhi [4]): 18 mm | MIC (Salmonella typhi [5]): 20 µM (≈ 12 µg/mL) | MIC (Aspergillus flavus [6]): > 80 µM | zone of inhibition at 40 µM (Aspergillus niger [7]): 12 mm | zone of inhibition at 80 µM (Aspergillus niger [8]): 14 mm | MIC (Pseudomonas aeruginosa [9]): 20 µM (≈ 12 µg/mL) | zone of inhibition at 40 µM (Salmonella typhi [10]): 14 mm | MIC (Aspergillus niger [11]): 40 µM (≈ 24 µg/mL) | zone of inhibition at 40 µM (Escherichia coli [12]): 19 mm | inhibition in vivo at 200 mg/kg (Mus musculus): 37% | zone of inhibition at 40 µM (Staphylococcus aureus [13]): 17 mm | MIC (Escherichia coli [14]): 20 µM (≈ 12 µg/mL) | MIC (Staphylococcus aureus [15]): 20 µM (≈ 12 µg/mL) | zone of inhibition at 80 µM (Staphylococcus aureus [16]): 18 mm | zone of inhibition at 20 µM (Escherichia coli [17]): 15 mm | zone of inhibition at 20 µM (Salmonella typhi [18]): 11 mm | zone of inhibition at 80 µM (Pseudomonas aeruginosa [19]): 13 mm | IC50 (HepG2): 25 µM | zone of inhibition at 80 µM (Curvularia lunata [20]): 12 mm | zone of inhibition at 40 µM (Bacillus cereus [21]): 16 mm | zone of inhibition at 20 µM (Aspergillus niger [22]): 9 mm | MIC (Bacillus cereus [23]): 20 µM (≈ 12 µg/mL) | zone of inhibition at 40 µM (Curvularia lunata [24]): 9 mm | MIC (Trichoderma viride [25]): 20 µM (≈ 12 µg/mL) | IC50 (HeLa): 50 µM | zone of inhibition at 80 µM (Trichoderma viride [26]): 17 mm | MIC (Curvularia lunata [27]): > 80 µM | IC50 (HCT-116): 25 µM | zone of inhibition at 80 µM (Aspergillus flavus [28]): 12 mm | zone of inhibition at 20 µM (Staphylococcus aureus [29]): 11 mm | diameter of the inhibition zone (DIZ) (Pseudomonas aeruginosa [30]): inactive | zone of inhibition at 20 µM (Bacillus cereus [31]): 11 mm | zone of inhibition at 40 µM (Aspergillus flavus [32]): 9 mm | zone of inhibition at 40 µM (Pseudomonas aeruginosa [33]): 11 mm | zone of inhibition at 20 µM (Trichoderma viride [34]): 10 mm | zone of inhibition at 80 µM (Bacillus cereus [35]): 19 mm | IC50 (QG-56): 50 µM | zone of inhibition at 20 µM (Curvularia lunata [36]): 9 mm
